H9c2 TAG inh = triacylglycerol accumulation inhibition. inhibition, % at 12.5 µM. 230,000 compounds, 0.66% hits. H9c2 cells, Nile Red lipid (TAG) fluorescence; cells loaded with 200 µM oleic acid;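 active = pattern-corrected inhibition of lipid staining of at least 50% with the nuclear-stain viability signal not falling by more than 50%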;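 note: 0% = DMSO wells and 100% = triacsin C control wells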
Gli-Sufu block = blocks Gli-Sufu signaling in a luciferase reporter | AID 588413 | 340,000 compounds, 0.74% hits | inhibition, % at 5 µM | Sufu-KO-LIGHT fibroblasts, Gli luciferase reporter luminescence;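 active = inhibition above about 55%, limit read from the data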;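 note: 0% = DMSO-treated cells and 100% = wells with medium but no cells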
iPSC survival up = enhancers of human iPSC single-cell survival. hiPSC single-cell survival, ATPlite luminescence; 100% = ROCK inhibitor wells, 0% = DMSO. survival enhancement, % at 20 µM. 360,000 compounds, 0.044% hits; in the data active = survival enhancement above about 18%;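 note: cells exposed to compounds for 16 hours before the ATP read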
Hep lipid drop = hepatic lipid droplet formation modulation; AML12 mouse hepatocytes, oleate lipid droplets, BODIPY imaging; inhibition, % at 6.5 µM; 240,000 compounds, 0.4% hits; AID 1656;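 active = lipid droplet intensity inhibited by at least 50%, with more than 500 cells counted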
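Material: mouse AML12 hepatocyte cell line, fixed after treatment; Timing: compound with oleate, overnight; Technique: high-content imaging of BODIPY-stained droplets and DAPI nuclei; Probe or stimulus: oleate, 100 µM final; Dosing: compound at 6.5 µM only.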
Jurkat NFkB inh = lowers PMA/ionomycin-induced NF-kB signal in Jurkat cells. 330,000 compounds, 0.53% hits. PMA/ionomycin-induced NF-kB luciferase reporter, luminescence. AID 435003. inhibition, % at 4 µM; in the data active = inhibition above about 50%
697 NFkB inh = lowers PMA/ionomycin-induced NF-kB signal in 697 B cells; 697 B-cell NF-kB luciferase reporter, 16 h; inhibition, % at 4 µM; 330,000 compounds, 0.33% hits; AID 435022; in the data active = inhibition above about 35%
An asterisk follows results filed as active. Shown are actives, neighbours in structure and some others; about 1.8% of the full set was active somewhere.

`N=c1c(-c2nc3ccccc3[nH]2)cc(C(=O)c2cccs2)nn1-c1ccccc1` gave H9c2 TAG inh 28, Gli-Sufu block 8, iPSC survival up -2, Hep lipid drop -7, Jurkat NFkB inh -17 and 697 NFkB inh -33.
For COc1cc(S(=O)(=O)N2CCN(C(=O)c3cccs3)CC2)ccc1NC(C)=O the results were H9c2 TAG inh -4 and iPSC survival up -2.
Screening CCCCOc1ccc(Br)cc1CSC(=N)N returned H9c2 TAG inh 8, Gli-Sufu block 65*, iPSC survival up -4 and Hep lipid drop -14.
For Cc1ccc(NC2=C/C(=N/S(=O)(=O)c3cccs3)c3ccccc3C2=O)cc1 the results were Gli-Sufu block 60*, iPSC survival up -2, Hep lipid drop 23, Jurkat NFkB inh -24 and 697 NFkB inh -97.
CCOC(=O)C(=O)NCC(c1cccs1)S(=O)(=O)c1ccc(C)cc1 (stereo unspecified) was read as H9c2 TAG inh 4, Gli-Sufu block 0, iPSC survival up 0, Jurkat NFkB inh 8 and 697 NFkB inh -24.
`O=C(Nc1nc(-c2ccccc2)cs1)C1CCCO1` (stereo unspecified) gave Gli-Sufu block -27, iPSC survival up 1, Hep lipid drop 18, Jurkat NFkB inh -21 and 697 NFkB inh -1.
`c1ccc(-c2nnc(-c3ccccn3)nc2NC2CCCCC2)cc1` gave H9c2 TAG inh -132, Gli-Sufu block 91*, iPSC survival up 0, Hep lipid drop -116, Jurkat NFkB inh 48 and 697 NFkB inh -42.
CC(=O)N1c2ccc(S(=O)(=O)N3CCC(C(=O)Nc4cccc(Cl)c4)CC3)cc2CC1C (stereo unspecified) was read as Gli-Sufu block 73*, iPSC survival up -1, Hep lipid drop -6, Jurkat NFkB inh 30 and 697 NFkB inh -11.
Cc1ccc2nc(NCc3ccccc3)[nH]c2c1 was read as H9c2 TAG inh 60*, Gli-Sufu block -1 and iPSC survival up -3.
`O=C(NCc1cccs1)c1csc([C@@H]2O[C@H](CO)[C@H](O)[C@H](O)[C@H]2O)n1` gave H9c2 TAG inh 2 and iPSC survival up 3.
`C#CCCOC(=O)N1C2=NC(C(=O)OC)=C(C(=O)OC)[C@@H]3Nc4ccccc4[C@]23C[C@H]1C(=O)OC` gave H9c2 TAG inh -39, Gli-Sufu block -1 and iPSC survival up 3.
`CCCCCCCCCCOC(=O)Cn1c(COc2ccc(Cl)cc2)[n+](C)c2ccccc21` gave Gli-Sufu block 68*, iPSC survival up 1, Hep lipid drop 11, Jurkat NFkB inh 33 and 697 NFkB inh -1.
Screening COc1ccccc1Sc1nc(-c2ccccn2)ncc1OC returned H9c2 TAG inh -21, Gli-Sufu block 6, iPSC survival up 23*, Hep lipid drop -15, Jurkat NFkB inh 1 and 697 NFkB inh -20.
For O=C(C#Cc1ccccc1)c1ccc([N+](=O)[O-])cc1 the results were H9c2 TAG inh -14, Gli-Sufu block 24, iPSC survival up -6, Hep lipid drop 10, Jurkat NFkB inh -21 and 697 NFkB inh -33.
`Cc1ccc(C(=O)NC(=S)Nc2cccnc2Cl)cc1` gave Gli-Sufu block -72, iPSC survival up 0, Hep lipid drop -2, Jurkat NFkB inh -107 and 697 NFkB inh -58.
For CN(c1ccc(Cl)cc1)c1cc(=O)n(C)c2ccccc12 the results were H9c2 TAG inh -50, Gli-Sufu block 23, iPSC survival up 0, Jurkat NFkB inh -1 and 697 NFkB inh 20.
For O=C(C#Cc1ccccc1)c1ccccc1 the results were H9c2 TAG inh 64* and iPSC survival up -5.
Cc1c(N=Nc2c(-c3ccc([N+](=O)[O-])cc3)[nH]n(C(N)=S)c2=O)cccc1[N+](=O)[O-] was read as H9c2 TAG inh 4, Gli-Sufu block 68*, iPSC survival up -1 and Hep lipid drop -9.
For COC(=O)[C@]1(C)N[C@H](CN(C)C(=O)Nc2ccc(C(F)(F)F)cc2)[C@@H]2C(=O)N(C)C(=O)[C@@H]21 the results were H9c2 TAG inh -4, Gli-Sufu block 6, iPSC survival up 1, Jurkat NFkB inh 2 and 697 NFkB inh 20.
Screening C/C=C(\C)CN1CCCC(CO)(Cc2ccccc2)C1 (stereo unspecified) returned H9c2 TAG inh -9, Gli-Sufu block 8, iPSC survival up 0, Hep lipid drop 2, Jurkat NFkB inh 3 and 697 NFkB inh 7.
